This note sets out measurements from ChEMBL document CHEMBL1629599, “A small-molecule screen identifies the antipsychotic drug pimozide as an inhibitor of Listeria monocytogenes infection” (2009).

Experiment [1] has as its system Listeria monocytogenes. Kind of experiment: Antimicrobial activity against Listeria monocytogenes DH-L1252 infected in murine bone marrow macrophages assessed as decrease in GFP reporter gene expression at 18.1 uM after 15 hrs. It counts as functional, organism-based. Put shortly:
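Primary BALB/c bone marrow macrophages (differentiated 6 days with L929 supernatant) are treated with 18.1 µM compound or DMSO, then infected with GFP-expressing 10403S (DH-L1252) at MOI 1:2. Extracellular bacteria are killed with 5 µg/ml gentamicin after 1 h. At 15 h post-infection, cells are fixed with paraformaldehyde and Hoechst-stained, and GFP is imaged by automated microscopy. Three independent infections in duplicate.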

In experiment [2] the test system is Listeria monocytogenes. As to the kind of experiment: Antimicrobial activity against Listeria monocytogenes DH-L1252 infected in murine bone marrow macrophages assessed as decrease in growth rate at 18.1 uM after 6 hrs. It counts as functional, organism-based.
The test system of experiment [3] is Listeria monocytogenes. As to the kind of experiment: Antimicrobial activity against Listeria monocytogenes DH-L1252 infected in murine bone marrow macrophages assessed as log reduction in intracellular bacterial count upto 10 hrs. Format: functional. Put shortly: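 BALB/c bone-marrow macrophages were seeded at 4 × 10^5/well 24 h ahead and pretreated 2 h with 18.1 µM drug or DMSO. They were infected at MOI 1:2 in antibiotic-free medium with washed Listeria grown 14–16 h in BHI at 30°C without shaking, with drug present throughout. At 1 h, 5 µg/ml gentamicin was added. At each time point cells were lysed in 0.1% Triton X-100 and CFU counted on LB agar, in triplicate.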

The subject of experiment [4] is Listeria monocytogenes. As to the kind of experiment: Antimicrobial activity against Listeria monocytogenes DH-L1252 infected in murine bone marrow macrophages assessed as intracellular bacterial replication upto 10 hrs. Format: functional, organism-based. Put shortly: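 BALB/c bone marrow macrophages (4 × 10^5/well) are pretreated 2 h with 18.1 µM compound or DMSO, then infected with washed wild-type 10403S at MOI 1:2 in the presence of compound. At 1 h, medium with 5 µg/ml gentamicin plus compound is added. At set times, cells are lysed in 0.1% Triton X-100 and lysates plated on LB agar for CFU. Triplicates.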

The subject of experiment [5] is Listeria monocytogenes. Kind of experiment: Inhibition of internalization of Listeria monocytogenes 10403S into murine bone marrow macrophages pretreated at 2.5 to 20 uM for 2 hrs. Format: functional. Put shortly: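 Bone marrow macrophages are pretreated 2 h with twofold compound dilutions, then infected with wild-type 10403S at MOI 10:1. Extracellular bacteria are killed with 50 µg/ml gentamicin at 30 min. At 90 min, cells are lysed and intracellular CFU enumerated. Three experiments in triplicate, fitted by linear regression.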

The subject of experiment [6] is Listeria monocytogenes. Kind of experiment: Inhibition of internalization of Listeria monocytogenes 10403S into murine J774 cells pretreated at 18.1 uM for 2 hrs. It counts as functional. Put shortly:
(§1)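 J774 or RAW 264.7 cells (4 × 10^5/well) are pretreated 2 h with 18.1 µM compound or DMSO, then infected with washed wild-type 10403S at MOI 10:1 with compound. At 30 min, medium with 50 µg/ml gentamicin plus compound is added. At 90 min, cells are lysed in 0.1% Triton X-100 and intracellular CFU plated on LB agar. Triplicates.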

Experiment [7] has as its system Listeria monocytogenes. Kind of experiment: Inhibition of internalization of Listeria monocytogenes 10403S into murine Raw 264.7 cells pretreated at 18.1 uM for 2 hrs. Format: functional. To be noted: RAW264.7. Put shortly:
as §1

The test system of a further experiment is Bacillus subtilis. As to the kind of experiment: Inhibition of internalization of Bacillus subtilis into murine murine bone marrow macrophages pretreated at 18.1 uM for 2 hrs. It counts as functional. Put shortly: (§2)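 Gentamicin protection assay: bone marrow macrophages (4 × 10^5/well) pretreated 2 h with 18.1 µM compound or DMSO, then infected with B. subtilis 3610 (MOI 1.5:1), Salmonella Typhimurium IR715 (MOI 20:1) or E. coli K12 MM294 (MOI 20:1), all grown in LB at 37°C. After 30 min, 50 µg/ml gentamicin plus compound added; lysed at 90 min; CFU on LB agar; triplicates.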

The subject of the next experiment is Salmonella typhimurium. Kind of experiment: Inhibition of internalization of Salmonella enterica serovar Typhimurium into murine murine bone marrow macrophages pretreated at 18.1 uM for 2 hrs. Format: functional, Salmonella enterica subsp. enterica serovar Typhimurium. Put shortly: as §2
In a further experiment the test system is Escherichia coli. As to the kind of experiment: Inhibition of internalization of Escherichia coli K-12 into murine murine bone marrow macrophages pretreated at 18.1 uM for 2 hrs. Format: functional. Put shortly:
as §2

For experiment [8], the system named is Listeria monocytogenes. Kind of experiment: Inhibition of internalization of Listeria monocytogenes DH-L1252 into murine bone marrow macrophages assessed as reduction in vacuolar escape of bacteria using phalloidin staining. Format: functional. Put shortly: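 Bone marrow macrophages on coverslips are treated 2 h with 18.1 µM compound or DMSO, then infected 30 min at MOI 10:1 with GFP 10403S grown to OD600 ~0.5 at 37°C. Gentamicin (50 µg/ml) plus compound is added. At 90 min, cells are fixed and stained with Texas Red-phalloidin and Hoechst. At least 100 bacteria per coverslip are scored as percent F-actin-associated.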

For experiment [9], the system named is Listeria monocytogenes. Kind of experiment: Antimicrobial activity against Listeria monocytogenes 10403S infected in L2 cells assessed as intracellular bacterial replication. It counts as functional, cell-based. Put shortly:
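L2 fibroblasts (2 × 10^5/well, seeded 24 h before) are pretreated 2 h with 18.1 µM compound or DMSO. They are then infected with washed wild-type 10403S grown 14–16 h at 30°C in BHI, in antibiotic-free medium with compound. At 1 h, medium with 50 µg/ml gentamicin plus compound is added. At set times, cells are lysed in 0.1% Triton X-100 and lysates plated on LB agar for CFU. Triplicates.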

The subject of experiment [10] is Listeria monocytogenes. Kind of experiment: Antimicrobial activity against Listeria monocytogenes 10403S infected in L2 cells assessed as decrease in number of plaque formation at 18.1 uM after 1 hr. It counts as functional, cell-based.
The subject of experiment [11] is Listeria monocytogenes. As to the kind of experiment: Antimicrobial activity against Listeria monocytogenes 10403S infected in L2 cells assessed as decrease in plaque size at 18.1 uM after 1 hr. It counts as functional. Particulars: L2, 1 h. Put shortly: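 Wild-type L. monocytogenes grown 14–16 h, PBS-washed, infects L2 fibroblast monolayers (2 × 10^6 cells/well, seeded 24 h before) at MOI 1:5 after 2 h compound or DMSO pretreatment. At 1 h, wash and add agarose overlay with 30 µg/ml gentamicin plus 18.1 µM compound. Neutral red overlay added at 72 h. Plates scanned at 96 h; diameters of 10 plaques per well expressed as percent of DMSO; three independent experiments.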

Experiment [12] relates to Listeria monocytogenes. Kind of experiment: Inhibition of Listeria monocytogenes 10403S entry into murine bone marrow macrophages at 18.1 uM after 30 mins in calcium-free medium. Format: functional. To be noted: 0.5 h. Put shortly:
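Bone marrow macrophages are preincubated 30 min in calcium-free buffer (NaCl, KCl, MgCl2, 0.1 mM EGTA, glucose, HEPES, pH 7.35) with 18.1 µM compound or DMSO. They are then infected with wild-type 10403S for 15 min. Calcium-free medium with 50 µg/ml gentamicin plus compound is added. At 45 min, cells are lysed and intracellular CFU plated on LB agar. Triplicates.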

Activity calls are given as the source filed them. The calls are words filed in the database; no cut-off is given here.

With `O=c1[nH]c2ccccc2n1C1CCN(CCCC(c2ccc(F)cc2)c2ccc(F)cc2)CC1` [PIMOZIDE], the result in the experiment on Listeria monocytogenes [1] was Active. Further, the outcome in the experiment on Listeria monocytogenes [2], in the experiment on Listeria monocytogenes [4] and in the experiment on Listeria monocytogenes [9] was inactive. In the experiment on Listeria monocytogenes [3], the FC is 1. Besides, in the experiment with Listeria monocytogenes [5], the inhibition entry was “Dose-dependent effect”. Besides, the inhibition at 18.1 µM worked out at 75% in the experiment on Listeria monocytogenes [6]; 95% in the experiment with Listeria monocytogenes [7]; 73% in the experiment with Bacillus subtilis; 64% in the experiment with Salmonella typhimurium; 60% in the experiment with Escherichia coli; 47.1% in the experiment with Listeria monocytogenes [11]. For the same compound, the inhibition at 18.1 µM in the experiment on Listeria monocytogenes [12] was found to be 95%. Further, in the experiment with Listeria monocytogenes [8], the “inhibition (INH)” value stood at 26.3%. In the experiment with Listeria monocytogenes [10], the inhibition result is “Active”.

One may read the inhibition as how much of the control response was suppressed.
